Reference: ChEMBL document CHEMBL2331548, “Identification of N-acyl 4-(3-pyridonyl)phenylalanine derivatives and their orally active prodrug esters as dual acting α4β1 and α4β7 receptor antagonists” (Bioorg Med Chem Lett, 2013)
≈ marks a conversion by molar mass, not a printed value. Calls of active or inactive are those of the source. The calls are words filed in the database; no cut-off is given here.

Key:
[1] = AUC in dog at 10 mg/kg, iv; format: ADME, organism-based, Canis lupus familiaris; design: dose 10 mg/kg, route intravenous; details: plasma
Method in brief: (§1)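 Intravenous pharmacokinetics of the acid: rat and dog dosed at 10 mg/kg, monkey at 15 mg/kg. AUC (ng h/mL), clearance (mL/min/kg) and Vss (mL/kg) derived from plasma levels.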

[2] = Clearance in rat at 10 mg/kg, iv; format: ADME, organism-based; design: dose 10 mg/kg, route intravenous; details: in vivo; method in brief: as §1
[3] = biological target: T1, Integrin alpha-4/beta-7 (Homo sapiens, UniProt P13612+P26010); assay: Inhibition of human MAdCAM1 binding to integrin alpha4beta7 receptor in human RPMI 8866 cells labeled with Calcein AM; format: cell-based
T1 sequence (P13612 whole entry): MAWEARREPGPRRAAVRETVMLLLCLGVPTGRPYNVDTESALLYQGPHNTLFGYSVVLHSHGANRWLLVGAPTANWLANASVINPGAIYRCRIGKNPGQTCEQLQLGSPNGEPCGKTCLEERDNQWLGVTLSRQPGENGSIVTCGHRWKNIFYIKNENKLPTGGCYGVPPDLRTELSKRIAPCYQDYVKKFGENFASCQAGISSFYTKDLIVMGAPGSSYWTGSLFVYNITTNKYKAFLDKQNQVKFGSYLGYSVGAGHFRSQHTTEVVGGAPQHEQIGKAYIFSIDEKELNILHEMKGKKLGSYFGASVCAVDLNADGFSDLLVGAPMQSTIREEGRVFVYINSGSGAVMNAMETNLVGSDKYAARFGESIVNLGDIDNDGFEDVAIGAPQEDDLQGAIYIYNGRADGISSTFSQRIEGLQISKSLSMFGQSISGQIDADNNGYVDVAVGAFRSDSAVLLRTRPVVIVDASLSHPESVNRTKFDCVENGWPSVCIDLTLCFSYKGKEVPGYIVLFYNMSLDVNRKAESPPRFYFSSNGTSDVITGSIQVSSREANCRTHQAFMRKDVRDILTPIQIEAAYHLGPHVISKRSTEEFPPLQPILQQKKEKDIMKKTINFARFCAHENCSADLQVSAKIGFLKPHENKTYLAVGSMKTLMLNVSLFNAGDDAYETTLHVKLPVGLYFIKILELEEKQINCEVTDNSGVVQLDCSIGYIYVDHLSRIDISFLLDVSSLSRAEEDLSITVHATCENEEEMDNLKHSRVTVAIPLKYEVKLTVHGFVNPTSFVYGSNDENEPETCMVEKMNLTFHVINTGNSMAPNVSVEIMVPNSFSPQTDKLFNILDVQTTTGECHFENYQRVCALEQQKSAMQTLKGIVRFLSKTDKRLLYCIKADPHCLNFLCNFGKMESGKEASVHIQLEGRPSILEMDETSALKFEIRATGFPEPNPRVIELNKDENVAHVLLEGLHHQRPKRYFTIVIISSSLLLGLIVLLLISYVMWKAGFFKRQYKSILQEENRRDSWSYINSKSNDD
T1 sequence (P26010 whole entry): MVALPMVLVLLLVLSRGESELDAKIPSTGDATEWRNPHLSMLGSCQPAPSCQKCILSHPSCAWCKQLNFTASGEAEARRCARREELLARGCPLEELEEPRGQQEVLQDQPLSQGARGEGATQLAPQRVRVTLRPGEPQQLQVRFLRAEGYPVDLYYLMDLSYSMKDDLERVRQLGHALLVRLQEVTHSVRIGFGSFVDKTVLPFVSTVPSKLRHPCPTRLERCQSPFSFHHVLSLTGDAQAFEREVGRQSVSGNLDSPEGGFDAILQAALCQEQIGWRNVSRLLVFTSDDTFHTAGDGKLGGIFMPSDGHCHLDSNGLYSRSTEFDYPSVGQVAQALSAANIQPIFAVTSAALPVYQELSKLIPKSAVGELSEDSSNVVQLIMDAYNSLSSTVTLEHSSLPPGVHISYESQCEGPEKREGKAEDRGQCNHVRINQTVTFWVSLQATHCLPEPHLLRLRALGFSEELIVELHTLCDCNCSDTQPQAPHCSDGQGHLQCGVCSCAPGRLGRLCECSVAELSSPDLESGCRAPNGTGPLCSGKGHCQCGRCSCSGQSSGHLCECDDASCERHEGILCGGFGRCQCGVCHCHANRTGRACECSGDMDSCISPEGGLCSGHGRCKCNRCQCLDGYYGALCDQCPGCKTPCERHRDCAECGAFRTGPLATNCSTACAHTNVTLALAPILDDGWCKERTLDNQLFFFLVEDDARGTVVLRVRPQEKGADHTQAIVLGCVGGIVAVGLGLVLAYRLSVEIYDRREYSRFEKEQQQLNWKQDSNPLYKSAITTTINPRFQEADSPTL
Method in brief: (§2)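 Serially diluted compound tested for blocking adhesion of Calcein AM-labelled cells to recombinant human counter-ligand: RAMOS cells on VCAM-1 (α4β1) and RPMI 8866 cells on MAdCAM-1 (α4β7). Cells activated beforehand in Mn2+-containing binding buffer for maximal activation. IC50 taken from fluorescence; RO0270608 run on every plate, and relative potency expressed as fold versus this control because cell activity drifted with passage.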

[4] = Clearance in dog at 10 mg/kg, iv; format: ADME, organism-based, Canis lupus familiaris; design: dose 10 mg/kg, route intravenous; details: in vivo; method in brief: as §1
[5] = Apparent permeability across human Caco2 cells; format: ADME, cell-based; details: Caco-2
[6] = biological target: Integrin alpha-4/beta-7 (Homo sapiens) (UniProt P13612+P26010); assay: Inhibition of human MAdCAM1 binding to integrin alpha4beta7 receptor in human RPMI 8866 cells labeled with Calcein AM relative to RO0270608; format: cell-based; method in brief: as §2
[7] = biological target: T2, Integrin alpha-4/beta-1 (Homo sapiens, UniProt P05556+P13612); assay: Inhibition of human VCAM1 binding to integrin alpha4beta1 receptor in human Ramos cells labeled with Calcein AM relative to RO0270608; format: cell-based; method in brief: as §2
T2 sequence (P05556 whole entry, one chain of several): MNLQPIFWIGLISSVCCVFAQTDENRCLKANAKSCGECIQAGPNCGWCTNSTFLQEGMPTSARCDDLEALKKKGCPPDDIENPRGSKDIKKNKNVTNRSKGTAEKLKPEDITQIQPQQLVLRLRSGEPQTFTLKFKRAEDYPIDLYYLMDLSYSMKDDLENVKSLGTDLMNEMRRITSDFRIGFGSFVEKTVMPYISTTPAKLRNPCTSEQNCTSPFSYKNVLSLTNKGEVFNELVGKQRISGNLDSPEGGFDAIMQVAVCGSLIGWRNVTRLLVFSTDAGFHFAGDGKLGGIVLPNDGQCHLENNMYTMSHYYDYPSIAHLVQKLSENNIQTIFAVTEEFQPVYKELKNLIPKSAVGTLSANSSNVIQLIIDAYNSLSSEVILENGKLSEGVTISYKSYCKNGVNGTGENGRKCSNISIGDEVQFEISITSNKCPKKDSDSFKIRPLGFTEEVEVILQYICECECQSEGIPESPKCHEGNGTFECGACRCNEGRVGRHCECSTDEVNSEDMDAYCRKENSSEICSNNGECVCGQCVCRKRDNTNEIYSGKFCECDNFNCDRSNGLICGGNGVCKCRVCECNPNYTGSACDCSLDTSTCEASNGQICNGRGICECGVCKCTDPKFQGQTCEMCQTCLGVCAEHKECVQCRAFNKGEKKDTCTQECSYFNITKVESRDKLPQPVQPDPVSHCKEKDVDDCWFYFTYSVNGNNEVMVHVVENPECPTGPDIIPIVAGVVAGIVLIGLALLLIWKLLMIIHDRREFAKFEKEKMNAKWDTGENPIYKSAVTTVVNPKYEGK

[8] = biological target: T2, Integrin alpha-4/beta-1; assay: Inhibition of human VCAM1 binding to integrin alpha4beta1 receptor in human Ramos cells labeled with Calcein AM; format: cell-based; method in brief: as §2
[9] = Clearance in monkey at 15 mg/kg, iv; details: cynomolgus monkey, in vivo
[10] = AUC in monkey at 15 mg/kg, iv; details: cynomolgus monkey, plasma
[11] = AUC in rat at 10 mg/kg, iv; format: ADME, organism-based; design: dose 10 mg/kg, route intravenous; details: plasma; method in brief: as §1
[12] = Oral bioavailability in rat; format: ADME, organism-based; details: in vivo
[13] = Oral bioavailability in dog; format: ADME, organism-based, Canis lupus familiaris; details: in vivo
[14] = biological target: hERG (KCNH2) (Homo sapiens, UniProt Q12809); assay: Inhibition of human ERG
hERG (KCNH2), sequence (Q12809 whole entry): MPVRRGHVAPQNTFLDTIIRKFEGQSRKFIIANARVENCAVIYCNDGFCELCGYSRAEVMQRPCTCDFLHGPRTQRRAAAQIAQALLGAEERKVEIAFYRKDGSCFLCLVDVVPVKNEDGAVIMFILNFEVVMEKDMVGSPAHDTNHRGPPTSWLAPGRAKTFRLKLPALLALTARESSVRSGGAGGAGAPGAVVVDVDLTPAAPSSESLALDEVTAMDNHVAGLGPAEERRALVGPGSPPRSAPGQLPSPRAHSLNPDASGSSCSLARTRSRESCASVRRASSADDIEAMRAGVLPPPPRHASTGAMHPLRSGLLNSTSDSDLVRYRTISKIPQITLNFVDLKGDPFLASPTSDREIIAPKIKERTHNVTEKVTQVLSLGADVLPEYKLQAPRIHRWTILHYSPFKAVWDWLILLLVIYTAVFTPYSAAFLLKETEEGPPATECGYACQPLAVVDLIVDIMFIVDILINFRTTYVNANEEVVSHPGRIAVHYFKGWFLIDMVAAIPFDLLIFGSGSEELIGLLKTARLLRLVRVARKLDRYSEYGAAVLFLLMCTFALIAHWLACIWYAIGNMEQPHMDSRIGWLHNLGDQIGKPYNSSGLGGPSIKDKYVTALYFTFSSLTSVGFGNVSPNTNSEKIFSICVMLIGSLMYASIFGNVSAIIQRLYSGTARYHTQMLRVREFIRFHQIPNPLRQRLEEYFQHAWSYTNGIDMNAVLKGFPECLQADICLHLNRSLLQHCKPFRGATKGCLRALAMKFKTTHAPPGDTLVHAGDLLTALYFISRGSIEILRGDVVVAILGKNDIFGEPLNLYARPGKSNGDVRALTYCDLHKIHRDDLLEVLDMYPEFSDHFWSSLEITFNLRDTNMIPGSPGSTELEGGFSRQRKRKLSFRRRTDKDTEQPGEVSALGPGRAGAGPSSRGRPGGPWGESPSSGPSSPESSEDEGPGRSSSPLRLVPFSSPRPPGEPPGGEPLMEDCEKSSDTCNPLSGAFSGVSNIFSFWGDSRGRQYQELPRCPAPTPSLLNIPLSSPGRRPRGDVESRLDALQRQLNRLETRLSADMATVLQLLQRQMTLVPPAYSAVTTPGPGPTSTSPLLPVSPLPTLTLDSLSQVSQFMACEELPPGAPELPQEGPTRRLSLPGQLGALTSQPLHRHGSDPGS

[15] = Stability in simulated intestinal fluid at pH 7.5 assessed as half life; format: physicochemical; details: simulated gi fluid
[16] = Solubility in water; format: physicochemical
[17] = Solubility in simulated gastric fluid at pH 2.0; format: physicochemical
[18] = Oral bioavailability in dog at 50 mg/kg; format: ADME, organism-based, Canis lupus familiaris; details: in vivo
Method in brief: (§3)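 Ester prodrug given orally (rat and dog 50 mg/kg, monkey 30 mg/kg). Plasma exposure measured as the parent acid, reported as AUC and Cmax; bioavailability (F%) calculated for the acid.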

[19] = test system: Macaca fascicularis; assay: Oral bioavailability in monkey at 30 mg/kg; details: cynomolgus monkey, in vivo
[20] = test system: Cynomolgus monkey; assay: Antiinflammatory activity in cynomolgus monkey challenged with aerosolized Ascaris suum extract assessed as reduction in total leukocytes influx into lungs at 10 and 30 mg/kg, po administered 2 hrs before antigen challenge measured 24 hrs after antigen challenge; format: functional, organism-based; design: dose 30 mg/kg; details: Macaca fascicularis
Method in brief: (§4)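 Cynomolgus monkeys (atopic) dosed orally at 10 or 30 mg/kg, or vehicle, then challenged 2 h later with aerosolized Ascaris suum extract. Bronchiolar lavage fluid collected 24 h post-challenge and inflammatory cells counted by type (macrophages, neutrophils, eosinophils, lymphocytes, total) as cells ×10^4/mL.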

[21] = test system: Cynomolgus monkey; assay: Antiinflammatory activity in cynomolgus monkey challenged with aerosolized Ascaris suum extract assessed as reduction in neutrophils influx into lungs at 10 and 30 mg/kg, po administered 2 hrs before antigen challenge measured 24 hrs after antigen challenge; format: functional, organism-based; design: dose 30 mg/kg; details: Macaca fascicularis; method in brief: as §4
[22] = test system: Rattus norvegicus; assay: AUC in rat assessed as (2S)-2-(2,6-dichlorobenzamido)-3-(4-(2-hydroxy-1,6-dimethyl-4-(trifluoromethyl)-1,2-dihydropyridin-3-yl)phenyl)propanoic acid level at 50 mg/kg, po; format: ADME, organism-based, Plasma; design: dose 50 mg/kg, route oral; details: in vivo; method in brief: as §3
[23] = test system: Canis familiaris; assay: AUC in dog assessed as (2S)-2-(2,6-dichlorobenzamido)-3-(4-(2-hydroxy-1,6-dimethyl-4-(trifluoromethyl)-1,2-dihydropyridin-3-yl)phenyl)propanoic acid level at 50 mg/kg, po; format: ADME, organism-based, Canis lupus familiaris, Plasma; design: dose 50 mg/kg, route oral; details: in vivo; method in brief: as §3
[24] = test system: Liver; assay: Stability in mouse liver microsomes assessed as prodrug hydrolysis; format: ADME, Microsome
Method in brief: (§5)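 Ester prodrug incubated in liver microsomal preparations from mouse, rat, dog, monkey and human; percent of ester remaining followed at 0, 10, 30 and 90 min. A buffer-only incubation without microsomes served as control.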

[25] = test system: Cynomolgus monkey; assay: Antiinflammatory activity in cynomolgus monkey challenged with aerosolized Ascaris suum extract assessed as reduction in lymphocytes influx into lungs at 10 and 30 mg/kg, po administered 2 hrs before antigen challenge measured 24 hrs after antigen challenge; format: functional, organism-based; design: dose 30 mg/kg; details: Macaca fascicularis; method in brief: as §4
[26] = Oral bioavailability in rat at 50 mg/kg; format: ADME, organism-based; details: in vivo; method in brief: as §3
[27] = test system: Cynomolgus monkey; assay: Antiinflammatory activity in cynomolgus monkey challenged with aerosolized Ascaris suum extract assessed as reduction in eosinophils influx into lungs at 10 and 30 mg/kg, po administered 2 hrs before antigen challenge measured 24 hrs after antigen challenge; format: functional, organism-based; design: dose 30 mg/kg; details: Macaca fascicularis; method in brief: as §4
[28] = test system: Liver microsomes; assay: Stability in rat liver microsomes assessed as prodrug hydrolysis; format: ADME, Microsome; method in brief: as §5
[29] = test system: Plasma; assay: Stability in dog plasma assessed as unchanged prodrug level on days 1 and 6; format: ADME, cell-free, Canis lupus familiaris
Method in brief: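 Unchanged prodrug measured in dog plasma on days 1 and 6 of subchronic safety studies after dosing with the ester prodrug.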

[30] = test system: Liver; assay: Stability in dog liver microsomes assessed as prodrug hydrolysis; format: ADME, Canis lupus familiaris, Microsome; method in brief: as §5
[31] = test system: Canis familiaris; assay: Cmax in dog at 50 mg/kg, po; format: ADME, organism-based, Canis lupus familiaris; design: dose 50 mg/kg, route oral; details: in vivo; method in brief: as §3
[32] = Solubility in simulated intestinal fluid at pH 7.5; format: physicochemical
[33] = test system: Liver microsomes; assay: Stability in human liver microsomes assessed as prodrug hydrolysis; format: ADME, Microsome; method in brief: as §5
[34] = test system: Macaca fascicularis; assay: AUC in monkey assessed as (2S)-2-(2,6-dichlorobenzamido)-3-(4-(2-hydroxy-1,6-dimethyl-4-(trifluoromethyl)-1,2-dihydropyridin-3-yl)phenyl)propanoic acid level at 30 mg/kg, po; details: cynomolgus monkey, in vivo
[35] = Stability in monkey liver microsomes assessed as prodrug hydrolysis; format: ADME, Macaca mulatta, Microsome; details: rhesus monkey; method in brief: as §5
[36] = test system: Rattus norvegicus; assay: Cmax in rat at 50 mg/kg, po; format: ADME, organism-based; design: dose 50 mg/kg, route oral; details: in vivo; method in brief: as §3

Cc1cc(C(F)(F)F)c(-c2ccc(C[C@H](NC(=O)c3c(Cl)cccc3Cl)C(=O)O)cc2)c(=O)n1C
AUC [1]: 10900 ng·h/mL
clearance [2]: 15.7 mL/min/kg
IC50 [3]: 42 nM
clearance [4]: 16.5 mL/min/kg
Papp [5]: 0.14 ×10⁻⁶ cm/s
Ratio IC50 [6]: 6.5
Ratio IC50 [7]: 0.81
IC50 [8]: 32 nM
clearance [9]: 3 mL/min/kg
AUC [10]: 35100 ng·h/mL
AUC [11]: 10900 ng·h/mL

CCOC(=O)[C@H](Cc1ccc(-c2c(C(F)(F)F)cc(C)n(C)c2=O)cc1)NC(=O)c1c(Cl)cccc1Cl
bioavailability [12]: 18%
Papp [5]: 27.1 ×10⁻⁶ cm/s
bioavailability [13]: 2%
IC20 [14]: 2700 nM
Stability [15]: Stable
solubility [16]: 6 µg/mL (≈ 10.8 µM)
solubility ([17]; simulated gi fluid, BLD = below limit of detection): BLD

Cc1cc(C(F)(F)F)c(-c2ccc(C[C@H](NC(=O)c3c(Cl)cccc3Cl)C(=O)OCCCN3CCOCC3)cc2)c(=O)n1C
bioavailability [18]: 13%
bioavailability [19]: 46%
Activity [20]: Active
Activity [21]: Active
AUC [22]: 6100 ng·h/mL
AUC [23]: 6420 ng·h/mL
bioavailability [12]: 11%
Stability [24]: Unstable
Activity [25]: Active
bioavailability [26]: 11%
Papp [5]: 16.5 ×10⁻⁶ cm/s
Activity [27]: Active
Stability [28]: Unstable
Stability [29]: 10%
IC20 [14]: 2900 nM
Stability [15]: Stable
Stability [30]: Stable
Cmax [31]: 2400 ng/mL
solubility [32]: 330 µg/mL (≈ 504 µM)
Stability [33]: Stable
AUC [34]: 30150 ng·h/mL
Stability [35]: Unstable
solubility ([17]; simulated gastric fluid, read-out: solubility): 3900 µg/mL (≈ 5960 µM)
Cmax [36]: 2500 ng/mL
